Reference: ChEMBL document CHEMBL4028850, “Identification and Optimization of Pyrrolo[3,2-d]pyrimidine Toll-like Receptor 7 (TLR7) Selective Agonists for the Treatment of Hepatitis B” (J Med Chem, 2017)

Experiments:
[1] = Plasma concentration in dog at 1 mg/kg, po measured after 4 hrs post dose; format: ADME, organism-based, Canis lupus familiaris
[2] = Intrinsic clearance in dog liver microsomes at 1 uM after 60 mins; format: ADME, Canis lupus familiaris, microsome; settings: read-out: CLH
[3] = Activation of NFkappaB (unknown origin) expressed in HEK293 cells after 6 hrs luciferase reporter gene assay; format: cell-based; settings: human
Summary of the method: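 HEK293 cells were transfected with the NFκB-luciferase reporter alone, with no TLR vector, to detect direct NFκB activation.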

Liver = assay: Drug level in Sprague-Dawley rat liver at […], iv or 10 mg/kg, po; format: ADME, organism-based; settings: in vivo, BLD = below limit of detection
[4] = Cmax in C57Bl/6 mouse plasma at 0.3 mg/kg, po measured after 0.5 hrs by LC-MS analysis; format: ADME, organism-based; set-up: dose 0.3 mg/kg, route oral
Summary of the method: (§1)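 Female fasted C57Bl/6 mice, nine per dose, got a single oral dose of 0.3, 1, 3 or 10 mg/kg. Blood was drawn at 0.5 h. Three mice per group were sacrificed at 1, 2 or 4 h for plasma and liver compound levels by LC-MS, and mean maximum levels are reported.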

[5] = Tmax in C57Bl/6 mouse plasma at 0.3 to 10 mg/kg, po by LC-MS analysis; format: ADME, organism-based
Summary of the method: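 Healthy fasted female C57Bl/6 mice, groups of 9, single oral dose 0.3, 1, 3 or 10 mg/kg. Blood at 0.5 h; three mice per group killed at 1, 2 or 4 h for plasma and liver compound (LC-MS) and ISG expression by RT-qPCR as fold change versus vehicle.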

[6] = Intrinsic clearance in dog hepatocytes assessed per million cells at 1 uM up to 120 mins; format: ADME, cell-based, Canis lupus familiaris, Hepatocyte; settings: read-out: CLH
[7] = Oral bioavailability in cynomolgus monkey at 1 to 10 mg/kg administered via gavage measured up to 72 hrs post dose; format: ADME, organism-based, Macaca fascicularis; settings: in vivo
[8] = Ratio of drug uptake in liver to plasma in C57Bl/6 mouse at 0.3 to 10 mg/kg, po by LC-MS analysis; format: ADME, organism-based
Summary of the method: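 Healthy fasted female C57Bl/6 mice, 9 per dose group, given a single oral dose of 0.3, 1, 3 or 10 mg/kg. Blood taken at 0.5 h. At 1, 2 or 4 h, three mice per group were sacrificed and plasma and liver compound levels were measured by LC-MS.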

[9] = Tmax in cynomolgus monkey at 3 mg/kg administered via oral gavage measured up to 72 hrs post dose; format: ADME, organism-based, Macaca fascicularis; settings: in vivo
Summary of the method: (§2)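 Cynomolgus monkeys (five per dose) given single oral gavage doses of 1, 3 or 10 mg/kg; dose levels in different animals, staggered by 3 days. Blood sampled pre-dose and at 0.25, 0.5, 1, 2, 4, 8, 24, 48 and 72 h for plasma compound levels, cytokines (ELISA or Luminex) and gene expression (microarray); clinical signs, body weight and temperature monitored.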

MDR1 = assay: Apparent permeability across apical to basolateral side in MDCK cells expressing human MDR1 at 5 uM by LC-MS/MS analysis; format: ADME, cell-based, Canis lupus familiaris; settings: dog
Summary of the method: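 MDCK cells transfected with human MDR1 were grown as confluent monolayers. 5 µM compound was added apically or basolaterally, with or without the P-gp inhibitor GF120918. Appearance on the opposite side was measured by LC-MS/MS to give Papp; efflux ratio = B→A/A→B without inhibitor.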

[10] = Cmax in cynomolgus monkey at 1 mg/kg administered via oral gavage measured up to 72 hrs post dose; format: ADME, organism-based, Macaca fascicularis; set-up: dose 1 mg/kg, route oral; settings: in vivo
[11] = Cmax in cynomolgus monkey at 10 mg/kg administered via oral gavage measured up to 72 hrs post dose; format: ADME, organism-based, Macaca fascicularis; set-up: dose 10 mg/kg, route oral; settings: in vivo
[12] = Intrinsic clearance in cynomolgus monkey hepatocytes assessed per million cells at 1 uM up to 120 mins; format: ADME, cell-based, Macaca fascicularis, Hepatocyte; settings: read-out: CLH
[13] = Tmax in dog at 1 mg/kg, po; format: ADME, organism-based, Canis lupus familiaris; settings: in vivo
[14] = Intrinsic clearance in rat liver microsomes at 1 uM after 60 mins; format: ADME, microsome; settings: read-out: CLH
[15] = Tmax in cynomolgus monkey at 1 mg/kg administered via oral gavage measured up to 72 hrs post dose; format: ADME, organism-based, Macaca fascicularis; settings: in vivo; summary of the method: as §2
Rattus norvegicus = assay: Drug level in Sprague-Dawley rat systemic circulation at […], iv or 10 mg/kg, po; format: ADME, organism-based; settings: in vivo, BLD = below limit of detection
[16] = Cmax in Sprague-Dawley rat at […], iv or 10 mg/kg, po measured after 1 hr post dose; format: ADME, organism-based; settings: in vivo
[17] = Intrinsic clearance in rat hepatocytes assessed per million cells at 1 uM up to 120 mins; format: ADME, cell-based, Hepatocyte; settings: read-out: CLH
[18] = Cmax in C57Bl/6 mouse plasma at 10 mg/kg, po measured after 0.5 hrs by LC-MS analysis; format: ADME, organism-based; set-up: dose 10 mg/kg, route oral; summary of the method: as §1
[19] = AUC (0 to last) in cynomolgus monkey at 3 mg/kg administered via oral gavage measured up to 72 hrs post dose; format: ADME, organism-based, Macaca fascicularis; set-up: dose 3 mg/kg, time 0 - last, route oral; settings: in vivo
[20] = Cmax in C57Bl/6 mouse plasma at 1 mg/kg, po measured after 0.5 hrs by LC-MS analysis; format: ADME, organism-based; set-up: dose 1 mg/kg, route oral; summary of the method: as §1
[21] = Cmax in cynomolgus monkey at 3 mg/kg administered via oral gavage measured up to 72 hrs post dose; format: ADME, organism-based, Macaca fascicularis; set-up: dose 3 mg/kg, route oral; settings: in vivo
[22] = Tmax in cynomolgus monkey at 10 mg/kg administered via oral gavage measured up to 72 hrs post dose; format: ADME, organism-based, Macaca fascicularis; settings: in vivo; summary of the method: as §2
[23] = Cmax in C57Bl/6 mouse liver at 10 mg/kg, po measured after 0.5 hrs by LC-MS analysis; format: ADME, organism-based; set-up: dose 10 mg/kg, route oral; summary of the method: as §1
[24] = Cmax in C57Bl/6 mouse liver at 0.3 mg/kg, po measured after 0.5 hrs by LC-MS analysis; format: ADME, organism-based; set-up: dose 0.3 mg/kg, route oral; summary of the method: as §1
[25] = AUC (0 to last) in cynomolgus monkey at 10 mg/kg administered via oral gavage measured up to 72 hrs post dose; format: ADME, organism-based, Macaca fascicularis; set-up: dose 10 mg/kg, route oral, time 0 - last; settings: in vivo
[26] = Cmax in C57Bl/6 mouse liver at 1 mg/kg, po measured after 0.5 hrs by LC-MS analysis; format: ADME, organism-based; set-up: dose 1 mg/kg, route oral; summary of the method: as §1
[27] = Intrinsic clearance in human hepatocytes assessed per million cells at 1 uM up to 120 mins; format: ADME, cell-based, Hepatocyte; settings: read-out: CLH
[28] = Cmax in dog at 1 mg/kg, po; format: ADME, organism-based, Canis lupus familiaris; set-up: dose 1 mg/kg, route oral; settings: in vivo
[29] = Intrinsic clearance in mouse liver microsomes at 1 uM after 60 mins; format: ADME, microsome; settings: read-out: CLH
[30] = Cmax in C57Bl/6 mouse liver at 3 mg/kg, po measured after 0.5 hrs by LC-MS analysis; format: ADME, organism-based; set-up: dose 3 mg/kg, route oral; summary of the method: as §1
[31] = Tmax in cynomolgus monkey at 1 to 10 mg/kg administered via oral gavage measured up to 72 hrs post dose; format: ADME, organism-based, Macaca fascicularis; settings: in vivo; summary of the method: as §2
[32] = Intrinsic clearance in mouse hepatocytes assessed per million cells at 1 uM up to 120 mins; format: ADME, cell-based, Hepatocyte; settings: read-out: CLH
[33] = Intrinsic clearance in human liver microsomes at 1 uM after 60 mins; format: ADME, microsome; settings: read-out: CLH
[34] = Cmax in guinea pig up to […], iv; format: ADME, organism-based, Cavia porcellus; set-up: dose 4.9 mg/kg, route intravenous; settings: in vivo
[35] = Intrinsic clearance in cynomolgus monkey liver microsomes at 1 uM after 60 mins; format: ADME, Macaca fascicularis, microsome; settings: read-out: CLH
[36] = Cmax in C57Bl/6 mouse plasma at 3 mg/kg, po measured after 0.5 hrs by LC-MS analysis; format: ADME, organism-based; set-up: dose 3 mg/kg, route oral; summary of the method: as §1

SMILES: Cc1cc(COc2nc(N)nc3ccn(Cc4ccccn4)c23)no1
- concentration at 4 h [1]: 10 ng/mL
- microsomal CLint at 1 µM [2]: 44 µL/min/mg
- MEC [3]: > 25 µM
- Drug uptake (Liver): Bld
- Cmax [4]: 3.7 ng/mL
- Tmax [5]: 30 to 60 min
- hepatocyte CLint at 1 µM [6]: 7 µL/min/1e6 cells
- bioavailability [7]: < 1%
- Kp [8]: 2
- Tmax [9]: 30 to 120 min
- Papp A→B at 5 µM (MDR1): 41 ×10⁻⁶ cm/s
- Cmax [10]: 4.12 ng/mL
- Cmax [11]: 23.4 ng/mL
- hepatocyte CLint at 1 µM [12]: 80 µL/min/1e6 cells
- Tmax [13]: 30 min
- microsomal CLint at 1 µM [14]: > 346 µL/min/mg
- Tmax [15]: 60 to 120 min
- Drug uptake (Rattus norvegicus): Bld
- Cmax [16]: 314 ng/mL
- hepatocyte CLint at 1 µM [17]: > 277 µL/min/1e6 cells
- Cmax [18]: 72.9 ng/mL
- AUC(0-t) at 72 h [19]: 26.7 ng·h/mL
- Cmax [20]: 7.1 ng/mL
- Cmax [21]: 11.2 ng/mL
- Tmax [22]: 30 to 120 min
- Cmax [23]: 152 ng/g
- Cmax [24]: 6.8 ng/g
- AUC(0-t) at 72 h [25]: 57.5 ng·h/mL
- Cmax [26]: 6.3 ng/g
- hepatocyte CLint at 1 µM [27]: 6 µL/min/1e6 cells
- Cmax [28]: 125 ng/mL
- microsomal CLint at 1 µM [29]: 55 µL/min/mg
- Cmax [30]: 23 ng/g
- Tmax [31]: 15 to 120 min
- hepatocyte CLint at 1 µM [32]: 19 µL/min/1e6 cells
- microsomal CLint at 1 µM [33]: 25 µL/min/mg
- Cmax [34]: 9700 ng/mL
- microsomal CLint at 1 µM [35]: 87 µL/min/mg
- Cmax [36]: 2.8 ng/mL
